What all share (assay type): functional, cell-based
In assay [1] the target is Trace amine-associated receptor 1 (Rattus norvegicus, UniProt Q923Y9). Description: Activity at rat TAAR1 expressed in HEK293 cells assessed as cAMP production. Put shortly:
(§1)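 HEK293 cells stably expressing rat or mouse TAAR1, kept in fresh medium ≥2 h, harvested in KRH, preincubated 20-30 min with 200 µM IBMX. Cells boiled 20 min in acetate buffer. cAMP in cleared lysate read by EFC luminescence kit (18 h dark). Responses given as % of T1AM. EC50 from concentration-response fit, mean ± SEM of N independent triplicate runs.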

Assay [2] concerns the target Trace amine-associated receptor 1 (Rattus norvegicus) (UniProt Q923Y9). The assay is described as follows: Efficacy at rat TAAR1 expressed in HEK293 cells assessed as stimulation of cAMP production at 10 uM relative to 3-iodothyronamine.
The target in assay [3] is Trace amine-associated receptor 1 (Mus musculus, UniProt Q923Y8). Description: Activity at mouse TAAR1 expressed in HEK293 cells assessed as cAMP production. In a few lines:
as §1
In general terms: cAMP levels reflect the balance of adenylyl cyclase and phosphodiesterase activity.

Assay [4] deals with Trace amine-associated receptor 1 (Mus musculus) (UniProt Q923Y8). The assay is described as follows: Efficacy at mouse TAAR1 expressed in HEK293 cells assessed as stimulation of cAMP production at 10 uM relative to 3-iodothyronamine.
Chain of Trace amine-associated receptor 1 (Mus musculus) (Q923Y8 whole entry, the tested form may be a part): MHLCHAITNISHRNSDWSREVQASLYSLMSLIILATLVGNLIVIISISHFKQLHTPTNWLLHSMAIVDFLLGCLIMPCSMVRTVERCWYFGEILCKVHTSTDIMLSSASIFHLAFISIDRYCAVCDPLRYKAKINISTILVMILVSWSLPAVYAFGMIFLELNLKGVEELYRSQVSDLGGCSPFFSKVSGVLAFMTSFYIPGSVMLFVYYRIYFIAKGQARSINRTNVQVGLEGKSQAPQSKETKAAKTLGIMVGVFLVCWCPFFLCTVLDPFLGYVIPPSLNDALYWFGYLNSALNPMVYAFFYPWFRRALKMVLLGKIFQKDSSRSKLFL
Assay [5] has the same target. Description: Antagonist activity at mouse TAAR1 expressed in HEK293 cells at 10 uM assessed as inhibition of 3-iodothyronamine-induced cAMP production. Also on record: scale not given: the % may be the effect or the level left. Put shortly: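 Cells harvested in Krebs-Ringer-HEPES, preincubated 20-30 min with 200 µM IBMX, then exposed 1 h at 37 °C in KRH with 133 µM IBMX plus test compound at 10 µM (DMSO vehicle; forskolin 10 µM control). Cells lysed by boiling; cAMP measured by enzyme-fragment-complementation luminescence.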

This passage reports EC50, Emax and Activity results from ChEMBL document CHEMBL1143684, “Exploring the structure-activity relationship of the ethylamine portion of 3-iodothyronamine for rat and mouse trace amine-associated receptor 1” (J Med Chem, 2007).

Chain of Trace amine-associated receptor 1 (Mus musculus, UniProt Q923Y8) (Q923Y8 whole entry): as the sequence (Q923Y8 whole entry, the tested form may be a part) above
Chain of Trace amine-associated receptor 1 (Rattus norvegicus) (Q923Y9 whole entry): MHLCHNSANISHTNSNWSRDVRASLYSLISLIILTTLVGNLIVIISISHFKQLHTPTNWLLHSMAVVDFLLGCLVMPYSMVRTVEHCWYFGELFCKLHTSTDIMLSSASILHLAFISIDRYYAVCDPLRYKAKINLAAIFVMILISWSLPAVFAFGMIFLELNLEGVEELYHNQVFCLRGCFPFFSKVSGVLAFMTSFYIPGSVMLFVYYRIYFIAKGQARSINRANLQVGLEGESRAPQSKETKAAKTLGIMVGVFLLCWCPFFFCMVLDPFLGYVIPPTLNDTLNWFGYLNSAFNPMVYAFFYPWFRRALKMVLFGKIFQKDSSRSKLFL
Chain of Trace amine-associated receptor 1 (Rattus norvegicus, UniProt Q923Y9) (Q923Y9 whole entry): as above

For the compound `NCC(C#Cc1ccccc1)c1ccc(Oc2ccccc2)cc1` (configuration not stated), the EC50 in assay [1] was 62 nM; in assay [3], more than 1000 nM. In addition, the Emax in assay [2] came to 119%; in assay [4] it was 2%.

As to `CN(C)CCCNC(=O)c1ccc(Oc2ccccc2)cc1`, the EC50 in assay [1] and in assay [3] was more than 1000 nM throughout. In addition, the values for the Emax in assay [2] and in assay [4] were 2% and 0%, respectively.

On to `NCC(c1ccccc1)c1ccc(Oc2ccccc2)cc1` (configuration not stated), for which the figures for the EC50 in assay [1] and in assay [3] were 28 nM and more than 1000 nM, respectively. In addition, the Emax in assay [2] was 103%; in assay [4], 35%.

For `NCC(c1ccccc1)c1ccc(Oc2ccccc2)c2ccccc12` (configuration not stated), the results for the EC50 in assay [1] and in assay [3] were 52 nM and more than 1000 nM, respectively. Moreover, the values for the Emax in assay [2] and in assay [4] were 100% and 0%, respectively.

On to `NCCc1ccc(Oc2ccccc2)c2ccccc12`, for which the EC50 is 26 nM in assay [1] and 101 nM in assay [3]. For the same compound, the values for the Emax in assay [2] and in assay [4] were 113% and 104%, respectively.

For `CC(C)(CN)c1ccc(Oc2ccccc2)cc1`, the EC50 in assay [1] and in assay [3] was more than 1000 nM each time. Moreover, the Emax was found to be 13% in assay [2] and 18% in assay [4].

Turning to `COc1ccc(C(CN)c2ccccc2)c2ccccc12` (configuration not stated), the EC50 is 270 nM in assay [1] and more than 1000 nM in assay [3]. The Emax in assay [2] worked out at 71%; in assay [4], 14%.

Take `NCCc1ccc(Oc2ccc(O)cc2)c(I)c1`: the EC50 in assay [1] was 33 nM; in assay [3] it was 314 nM. Also, the Emax in assay [2] and in assay [4] was 100% in each case. Further, the Activity in assay [5] is 30%.

In the case of `NCC(c1ccccc1)c1ccc(O)c2ccccc12` (configuration not stated), the EC50 in assay [1] was 716 nM; in assay [3] it was more than 1000 nM. Further, the Emax came to 89% in assay [2] and 14% in assay [4].

For the compound `NCC(Cc1ccccc1)c1ccc(Oc2ccccc2)cc1` (configuration not stated), the EC50 was 140 nM in assay [1] and more than 1000 nM in assay [3]. In addition, the Emax in assay [2] stood at 92%; in assay [4], 31%.

Take `CC(CN)c1ccc(Oc2ccccc2)cc1` (configuration not stated): the EC50 was 250 nM in assay [1] and more than 1000 nM in assay [3]. The Emax in assay [2] stood at 94%; in assay [4], 72%.

With `C#CC(CN)c1ccc(Oc2ccccc2)cc1` (configuration not stated), the EC50 in assay [1] came to 41 nM; in assay [3], 929 nM. In addition, the Emax turned out to be 105% in assay [2] and 79% in assay [4].

For the compound `NCC(c1ccccc1)c1cccc(Oc2ccccc2)c1` (configuration not stated), the EC50 in assay [1] was 19 nM; in assay [3] it was more than 1000 nM. For the same compound, the figures for the Emax in assay [2] and in assay [4] were 131% and 15%, respectively.

With `NCCc1ccc(Oc2ccccc2)cc1`, the EC50 in assay [1] amounted to 63 nM; in assay [3] it was 420 nM. Also, the Emax was determined as 93% in assay [2] and 85% in assay [4].

By EC50 is commonly meant the midpoint of the concentration-response curve. A word on the Emax: it is the maximal effect, on the per cent scale that the assay sets.
